Source: ChEMBL document CHEMBL1153427, “1-Sulfonyl-4-acylpiperazines as selective cannabinoid-1 receptor (CB1R) inverse agonists for the treatment of obesity” (J Med Chem, 2009)

How the values were obtained:
[1] = tested on: Rattus norvegicus; assay: Reduction of overnight food intake in diet induced obese Sprague-Dawley rat at 3 mg/kg, po; assay type: functional; design: scale not given: the % may be the effect or the level left
Outline: (§1)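 Male DIO rats were acclimated at least 3 days in an automated food-intake system, where computer-linked balances logged grams of food eaten every 5 min. They were fed milled MHF diet throughout. Compound or vehicle (10% Tween-80 in water) was given by oral gavage 1 h before dark-cycle onset. Overnight food intake and body-weight change were measured against vehicle, with significance set at P < 0.05.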

[2] = target: T1, Cannabinoid receptor 1 (Homo sapiens, UniProt P21554); assay: Inverse agonist activity at human recombinant CB1R expressed in CHO cells assessed as increase in forskolin-stimulated cAMP level; assay type: functional, cell-based
Outline: (§2)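 Recombinant CB1R-CHO cells were incubated with test compound across a range of concentrations, plus forskolin and the phosphodiesterase inhibitor IBMX. Buffer was Earle's balanced salt solution with 5 mM MgCl₂, 10 mM HEPES pH 7.3 and 1 mg/mL BSA, for 30 min at room temperature, with cAMP read out.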

[3] = Bioavailability in Sprague-Dawley rat at 1 mg/kg, iv and 2 mg/kg, po; assay type: ADME, organism-based; details: in vivo
Outline: (§3)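 Male Sprague-Dawley rats received 1 mpk intravenously or 2 mpk orally. Blood was drawn at various time points into lithium heparin and centrifuged, and plasma was stored at -70 °C. Plasma was extracted by protein precipitation and analysed by LC-MS/MS.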

[4] = target: T1, Cannabinoid receptor 1; assay: Agonist activity at human recombinant CB1R expressed in CHO cells assessed as inhibition of forskolin-stimulated cAMP level; assay type: functional, cell-based; outline: as §2
[5] = target: T2, Cannabinoid receptor 1 (Rattus norvegicus, UniProt P20272); assay: Antagonist activity at rat recombinant CB1R expressed in CHO cells assessed as inhibition of methanandamide-stimulated cAMP level; assay type: functional, cell-based
Outline: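 Antagonist mode of the forskolin-stimulated cAMP assay in CB1R-CHO cells. Methanandamide at 300 nM was the agonist challenge, and IC₅₀ was determined across test-compound concentrations. Percent inhibition was also recorded at a single 2 µM test concentration.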

[6] = target: Cannabinoid receptor 2 (Homo sapiens, UniProt P34972); assay: Displacement of [3H]CP-55940 from human recombinant CB2R expressed in CHO cells; assay type: cell-based
Outline: (§4)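 Radioligand competition used 0.5 nM [³H]CP55940 with recombinant human CB1R-CHO or CB2R-CHO membranes. Bound and free ligand were separated by filtration, and IC₅₀ came from nonlinear curve fitting.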

[7] = Ratio of drug level in brain to plasma in Sprague-Dawley rat at 1 mg/kg, iv and 2 mg/kg, po after 4 hrs; assay type: ADME, organism-based
[8] = target: T2, Cannabinoid receptor 1; assay: Displacement of [3H]CP-55940 from rat recombinant CB1R expressed in CHO cells; assay type: cell-based
[9] = Volume of distribution at steady state in Sprague-Dawley rat at 1 mg/kg, iv and 2 mg/kg, po; assay type: ADME, organism-based; details: in vivo, read-out: Vdss; outline: as §3
[10] = target: T1, Cannabinoid receptor 1; assay: Displacement of [3H]CP-55940 from human recombinant CB1R expressed in CHO cells; assay type: cell-based; outline: as §4
[11] = tested on: Rattus norvegicus; assay: Reduction of body weight in diet induced obese Sprague-Dawley rat at 3 mg/kg, po; assay type: functional; outline: as §1
[12] = target: T1, Cannabinoid receptor 1; assay: Displacement of [3H]SR141716 from human recombinant CB1R expressed in CHO cells; assay type: cell-based
[13] = target: T2, Cannabinoid receptor 1; assay: Agonist activity at rat recombinant CB1R expressed in CHO cells assessed as inhibition of forskolin-stimulated cAMP level; assay type: functional, cell-based; outline: as §2
[14] = Plasma clearance in Sprague-Dawley rat at 1 mg/kg, iv and 2 mg/kg, po; assay type: ADME, organism-based; outline: as §3
[15] = target: T2, Cannabinoid receptor 1; assay: Displacement of [3H] SR-141716 from rat recombinant CB1R expressed in CHO cells; assay type: cell-based
[16] = Ratio of drug level in brain to plasma in Sprague-Dawley rat at 1 mg/kg, iv and 2 mg/kg, po over 0.25 to 4 hrs; assay type: ADME, organism-based
Outline: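 Male Sprague-Dawley rats got 1 mpk iv for brain penetration and were euthanised by CO₂ 1 h later. Whole brain was frozen on dry ice, and blood was taken by cardiac puncture into lithium heparin. PK arms were dosed 1 mpk iv and 2 mpk po, with blood sampled at several time points. Plasma and brain homogenate were extracted by protein precipitation and analysed by LCMS².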

[17] = Half life in Sprague-Dawley rat at 1 mg/kg, iv and 2 mg/kg, po; assay type: ADME, organism-based; details: in vivo; outline: as §3
[18] = target: Voltage-gated inwardly rectifying potassium channel KCNH2 (Homo sapiens, UniProt Q12809); assay: Inhibition of human ERG by MK-0499 binding assay
[19] = Half life in rhesus monkey; assay type: ADME, organism-based, Macaca mulatta; details: in vivo
[20] = target: Cytochrome P450 2C9 (Homo sapiens, UniProt P11712); assay: Inhibition of CYP2C9; assay type: ADME
[21] = Plasma clearance in rhesus monkey; assay type: ADME, organism-based, Macaca mulatta
[22] = species: Rattus norvegicus; assay: Reduction of overnight food intake in diet induced obese Sprague-Dawley rat assessed as minimal effective dose; assay type: functional; details: feed or water, read-out: MED; outline: as §1
[23] = Plasma clearance in dog; assay type: ADME, organism-based, Canis lupus familiaris
[24] = target: T3, Cytochrome P450 2C8 (Homo sapiens, UniProt P10632); assay: Inhibition of CYP2C8; assay type: ADME
T3 sequence (P10632 whole entry): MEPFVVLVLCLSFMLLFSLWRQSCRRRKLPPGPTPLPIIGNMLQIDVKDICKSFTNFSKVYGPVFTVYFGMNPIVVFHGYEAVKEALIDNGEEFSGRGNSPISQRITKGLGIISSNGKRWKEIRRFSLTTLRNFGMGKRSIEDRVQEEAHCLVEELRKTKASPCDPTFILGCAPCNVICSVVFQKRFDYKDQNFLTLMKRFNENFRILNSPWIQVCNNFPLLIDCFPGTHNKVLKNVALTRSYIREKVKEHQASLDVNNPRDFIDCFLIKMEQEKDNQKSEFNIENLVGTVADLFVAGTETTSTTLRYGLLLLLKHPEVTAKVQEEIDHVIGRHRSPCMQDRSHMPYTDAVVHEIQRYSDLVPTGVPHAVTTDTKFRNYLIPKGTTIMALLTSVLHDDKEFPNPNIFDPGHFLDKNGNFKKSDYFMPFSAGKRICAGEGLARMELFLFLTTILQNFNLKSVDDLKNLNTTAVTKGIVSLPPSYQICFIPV

[25] = Volume of distribution at steady state in rhesus monkey; assay type: ADME, organism-based, Macaca mulatta; details: in vivo, read-out: Vdss
[26] = Cmax in Sprague-Dawley rat at 1 mg/kg, iv and 2 mg/kg, po; assay type: ADME, organism-based; details: in vivo; outline: as §3
[27] = Half life in dog; assay type: ADME, organism-based, Canis lupus familiaris; details: in vivo
[28] = Bioavailability in dog; assay type: ADME, organism-based, Canis lupus familiaris; details: in vivo
[29] = Cmax in rhesus monkey; assay type: ADME, organism-based, Macaca mulatta; details: in vivo
[30] = Oral bioavailability in rhesus monkey; assay type: ADME, organism-based, Macaca mulatta; details: in vivo
[31] = Cmax in dog; assay type: ADME, organism-based, Canis lupus familiaris; details: in vivo
[32] = target: Cytochrome P450 3A4 (Homo sapiens, UniProt P08684); assay: Inhibition of CYP3A4; assay type: ADME
[33] = Volume of distribution at steady state in dog; assay type: ADME, organism-based, Canis lupus familiaris; details: in vivo, read-out: Vdss

T2 sequence (P20272 whole entry): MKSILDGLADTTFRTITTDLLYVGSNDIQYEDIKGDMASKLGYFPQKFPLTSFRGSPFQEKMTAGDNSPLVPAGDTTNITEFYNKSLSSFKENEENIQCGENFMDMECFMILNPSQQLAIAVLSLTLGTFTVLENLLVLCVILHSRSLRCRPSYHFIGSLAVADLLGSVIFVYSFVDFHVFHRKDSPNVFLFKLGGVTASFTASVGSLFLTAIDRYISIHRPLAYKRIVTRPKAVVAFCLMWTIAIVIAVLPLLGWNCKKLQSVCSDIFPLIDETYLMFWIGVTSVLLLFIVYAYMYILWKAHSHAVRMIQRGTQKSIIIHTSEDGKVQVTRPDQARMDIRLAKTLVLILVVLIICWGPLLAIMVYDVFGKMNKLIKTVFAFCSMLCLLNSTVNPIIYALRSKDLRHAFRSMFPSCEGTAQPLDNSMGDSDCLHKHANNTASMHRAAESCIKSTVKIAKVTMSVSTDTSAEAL
T1 sequence (P21554 whole entry): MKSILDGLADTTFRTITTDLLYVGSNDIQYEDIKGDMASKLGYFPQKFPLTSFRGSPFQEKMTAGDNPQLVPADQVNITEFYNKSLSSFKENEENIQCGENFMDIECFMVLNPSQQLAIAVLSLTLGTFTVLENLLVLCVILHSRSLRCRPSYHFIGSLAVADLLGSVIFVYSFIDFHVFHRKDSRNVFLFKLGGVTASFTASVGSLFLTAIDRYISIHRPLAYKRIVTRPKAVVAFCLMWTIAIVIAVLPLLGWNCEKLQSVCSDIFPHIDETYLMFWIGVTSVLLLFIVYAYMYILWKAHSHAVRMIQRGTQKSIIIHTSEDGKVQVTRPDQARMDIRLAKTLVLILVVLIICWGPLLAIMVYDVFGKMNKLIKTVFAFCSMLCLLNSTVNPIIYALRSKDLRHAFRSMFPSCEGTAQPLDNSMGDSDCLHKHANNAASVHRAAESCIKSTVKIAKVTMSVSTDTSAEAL
Chain of Cannabinoid receptor 2 (P34972 whole entry): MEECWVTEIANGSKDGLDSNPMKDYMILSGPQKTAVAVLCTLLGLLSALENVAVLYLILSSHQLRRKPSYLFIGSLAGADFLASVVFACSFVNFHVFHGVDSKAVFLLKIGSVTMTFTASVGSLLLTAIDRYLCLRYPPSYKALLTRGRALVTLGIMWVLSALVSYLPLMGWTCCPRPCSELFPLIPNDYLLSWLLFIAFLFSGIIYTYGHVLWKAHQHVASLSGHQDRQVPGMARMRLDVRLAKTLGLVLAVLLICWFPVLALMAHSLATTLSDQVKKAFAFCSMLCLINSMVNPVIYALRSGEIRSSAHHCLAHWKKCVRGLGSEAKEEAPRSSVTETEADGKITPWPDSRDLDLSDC
Chain of Voltage-gated inwardly rectifying potassium channel KCNH2 (Q12809 whole entry): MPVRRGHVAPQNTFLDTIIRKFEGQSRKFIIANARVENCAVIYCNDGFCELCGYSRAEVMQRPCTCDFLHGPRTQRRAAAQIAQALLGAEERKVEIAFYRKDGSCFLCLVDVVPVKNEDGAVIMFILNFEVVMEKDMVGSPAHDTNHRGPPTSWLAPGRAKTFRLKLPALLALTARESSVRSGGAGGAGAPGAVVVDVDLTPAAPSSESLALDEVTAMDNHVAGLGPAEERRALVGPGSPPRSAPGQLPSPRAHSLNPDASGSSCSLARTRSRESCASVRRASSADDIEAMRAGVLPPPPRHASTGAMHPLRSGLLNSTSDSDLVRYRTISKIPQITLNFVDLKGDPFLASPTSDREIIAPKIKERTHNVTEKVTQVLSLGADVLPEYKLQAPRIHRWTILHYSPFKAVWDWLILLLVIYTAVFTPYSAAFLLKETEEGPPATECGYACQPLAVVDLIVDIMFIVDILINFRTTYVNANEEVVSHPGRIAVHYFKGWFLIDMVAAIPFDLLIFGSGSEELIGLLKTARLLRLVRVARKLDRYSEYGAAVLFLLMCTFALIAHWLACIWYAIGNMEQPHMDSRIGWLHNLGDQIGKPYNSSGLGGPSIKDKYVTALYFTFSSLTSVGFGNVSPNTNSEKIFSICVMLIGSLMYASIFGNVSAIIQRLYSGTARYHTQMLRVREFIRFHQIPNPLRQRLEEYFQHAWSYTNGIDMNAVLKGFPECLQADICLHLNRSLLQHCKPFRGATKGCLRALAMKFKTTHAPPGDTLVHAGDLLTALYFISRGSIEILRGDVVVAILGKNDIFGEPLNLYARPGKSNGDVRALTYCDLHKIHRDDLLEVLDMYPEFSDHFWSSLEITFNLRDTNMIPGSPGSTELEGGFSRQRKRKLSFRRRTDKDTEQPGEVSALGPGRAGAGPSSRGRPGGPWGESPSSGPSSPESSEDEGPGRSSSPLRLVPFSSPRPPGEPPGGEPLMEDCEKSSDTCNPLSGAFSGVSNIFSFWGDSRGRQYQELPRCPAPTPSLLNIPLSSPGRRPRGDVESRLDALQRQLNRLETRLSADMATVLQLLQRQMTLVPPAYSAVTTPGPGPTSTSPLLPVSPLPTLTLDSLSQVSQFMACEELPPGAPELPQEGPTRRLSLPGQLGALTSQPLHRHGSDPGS
Chain of Cytochrome P450 2C9 (P11712 whole entry): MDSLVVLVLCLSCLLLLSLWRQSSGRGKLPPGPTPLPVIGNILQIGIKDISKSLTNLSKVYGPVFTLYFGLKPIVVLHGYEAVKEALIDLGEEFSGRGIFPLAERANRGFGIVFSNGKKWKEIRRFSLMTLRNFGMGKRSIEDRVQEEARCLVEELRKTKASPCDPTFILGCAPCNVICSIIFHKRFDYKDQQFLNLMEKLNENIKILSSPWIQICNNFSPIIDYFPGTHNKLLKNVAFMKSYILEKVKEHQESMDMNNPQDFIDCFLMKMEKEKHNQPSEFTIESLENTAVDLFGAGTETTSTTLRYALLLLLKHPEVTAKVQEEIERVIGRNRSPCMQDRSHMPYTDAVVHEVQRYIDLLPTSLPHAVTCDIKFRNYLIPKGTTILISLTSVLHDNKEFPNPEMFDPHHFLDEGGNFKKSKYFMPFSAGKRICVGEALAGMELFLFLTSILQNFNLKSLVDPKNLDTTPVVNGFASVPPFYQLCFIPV
Chain of Cytochrome P450 3A4 (P08684 whole entry): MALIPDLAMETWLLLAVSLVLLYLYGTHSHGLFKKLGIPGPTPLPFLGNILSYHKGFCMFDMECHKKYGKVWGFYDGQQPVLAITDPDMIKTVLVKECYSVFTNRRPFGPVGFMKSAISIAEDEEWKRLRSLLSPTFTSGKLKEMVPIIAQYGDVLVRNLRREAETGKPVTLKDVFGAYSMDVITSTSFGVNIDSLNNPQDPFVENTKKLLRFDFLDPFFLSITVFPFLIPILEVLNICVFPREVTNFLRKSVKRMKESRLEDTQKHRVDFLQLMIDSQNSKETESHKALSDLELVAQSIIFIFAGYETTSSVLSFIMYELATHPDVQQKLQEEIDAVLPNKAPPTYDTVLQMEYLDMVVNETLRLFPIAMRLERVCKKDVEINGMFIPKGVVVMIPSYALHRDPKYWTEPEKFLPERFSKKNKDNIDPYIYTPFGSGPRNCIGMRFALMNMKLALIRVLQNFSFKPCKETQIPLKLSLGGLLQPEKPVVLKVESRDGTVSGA

Row | SMILES | Activity [1] [%] | EC50 [2] [nM] | bioavailability [3] [%] | EC50 [4] [nM] | IC50 [5] [nM] | IC50 [6] [nM] | Kp at 4 h [7] | IC50 [8] [nM] | Vd [9] [L/kg] | IC50 [10] [nM] | Activity [11] [g] | IC50 [12] [nM] | EC50 [13] [nM] | clearance [14] [mL/min/kg] | IC50 [15] [nM] | Kp [16] | half-life [17] [h] | IC50 [18] [nM] | further results
1 | O=C([C@@H]1C[C@H]1c1ccc(C(F)(F)F)cc1)N1CCN(S(=O)(=O)c2cc(C3CC3)cc(C(F)(F)F)c2)CC1 | -59 | 5.8 | 74 | 5.8 | 9.2 | > 10000 | 0.3 | 2.2 | 5.4 | 0.3 | -14 | 0.1 | 3.4 | 3.7 | 0.2 | 0.8 | 22 | – | –
2 | O=C([C@@H]1C[C@H]1c1ccc(C(F)(F)F)cc1)N1CCN(S(=O)(=O)c2cc(C(O)C(F)(F)F)cc(C(F)(F)F)c2)CC1 (mixture of isomers) | – | – | – | – | – | > 10000 | – | – | – | 1.5 | -8 | – | – | – | – | – | – | 60 | –
3 | O=C(c1ccc(C(F)(F)F)cc1)N1CCN(S(=O)(=O)c2cc(C3CC3)cc(C(F)(F)F)c2)CC1 | -14 | – | 47 | 1.3 | 77 | – | – | 175 | 2.7 | 58 | 8 | 47 | 4.4 | 1.9 | 227 | 0.8 | 19 | – | –
4 | O=C(Cc1ccc(C(F)(F)F)cc1)N1CCN(S(=O)(=O)c2cc(C3CC3)cc(C(F)(F)F)c2)CC1 | -40 | 1 | – | – | 1.9 | > 10000 | – | 27 | – | 1.2 | -2 | 0.5 | 0.6 | – | 11 | 1.1 | – | – | –
5 | O=C([C@@H]1C[C@H]1c1ccc(C(F)(F)F)cc1)N1CCN(S(=O)(=O)c2cc(-c3nnc[nH]3)cc(C(F)(F)F)c2)CC1 | – | – | 31 | – | – | > 10000 | 0.2 | – | 3.8 | 0.2 | -14 | – | – | 23.7 | – | – | 3.8 | – | half-life [19]: 2 h; IC50 [20]: 6000 nM; clearance [21]: 14.6 mL/min/kg; minimal effective dose [22]: 0.3 mg/kg; clearance [23]: 1.4 mL/min/kg; IC50 [24]: 15000 nM; Vd [25]: 2.5 L/kg; Cmax [26]: 190 nM; half-life [27]: 8.6 h; bioavailability [28]: 26%; Cmax [29]: 3 nM; bioavailability [30]: < 2%; Cmax [31]: 210 nM; IC50 [32]: 4700 nM; Vd [33]: 1.1 L/kg
6 | O=C([C@@H]1C[C@H]1c1ccc(C(F)(F)F)cc1)N1CCN(S(=O)(=O)c2cc(-c3ccn[nH]3)cc(C(F)(F)F)c2)CC1 | – | – | – | – | – | > 10000 | – | – | – | 0.3 | -10 | – | – | – | – | – | – | 500 | –
